Measured values from ChEMBL document CHEMBL1817660, “Synthesis of various 3-nitropropionamides as Mycobacterium tuberculosis isocitrate lyase inhibitor” (Bioorg Med Chem Lett, 2011).
≈ marks a conversion by molar mass, not a printed value.

Assays:
[1] = tested on: Mycolicibacterium smegmatis; experiment: Antimycobacterial activity against active log phase Mycobacterium smegmatis ATCC 14468 by agar dilution method; type: functional
Method in brief: (§1)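 Log-phase cultures (M. tuberculosis H37Rv at OD 600; M. smegmatis ATCC 14468) tested by agar dilution following NCCLS-type MIC procedure, in duplicate. MIC taken as lowest concentration giving complete inhibition of bacterial growth.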

[2] = tested on: Mycobacterium tuberculosis; experiment: Antimycobacterial activity against active log phase Mycobacterium tuberculosis H37Rv by agar dilution method; type: functional; method in brief: as §1
[3] = tested on: Mycolicibacterium smegmatis; experiment: Antimycobacterial activity against 6-weeks nutrient starved phase cultures of Mycobacterium smegmatis ATCC 14468 treated for 7 days measured after 4 weeks by agar dilution method; type: functional
[4] = tested on: Mycobacterium tuberculosis; experiment: Antimycobacterial activity against 6-weeks nutrient starved phase cultures of Mycobacterium tuberculosis H37Rv treated for 7 days measured after 4 weeks by agar dilution method; type: functional
Isocitrate lyase = biological target: T1, Isocitrate lyase (Mycobacterium tuberculosis, UniProt P9WKK7); experiment: Inhibition of Mycobacterium tuberculosis isocitrate lyase
T1 sequence (P9WKK7 whole entry): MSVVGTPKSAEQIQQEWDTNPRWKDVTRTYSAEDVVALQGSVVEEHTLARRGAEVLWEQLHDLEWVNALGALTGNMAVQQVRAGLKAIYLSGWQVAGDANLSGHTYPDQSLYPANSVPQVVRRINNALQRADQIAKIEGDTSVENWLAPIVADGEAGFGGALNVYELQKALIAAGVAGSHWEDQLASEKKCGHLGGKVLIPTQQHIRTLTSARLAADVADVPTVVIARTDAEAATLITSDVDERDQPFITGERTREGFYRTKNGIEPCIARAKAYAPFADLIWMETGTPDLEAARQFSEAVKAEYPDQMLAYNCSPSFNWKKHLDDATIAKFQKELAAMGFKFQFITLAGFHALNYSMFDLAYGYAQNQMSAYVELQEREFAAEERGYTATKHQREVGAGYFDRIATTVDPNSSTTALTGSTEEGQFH

[5] = Cytotoxicity against African green monkey Vero cells after 72 hrs by MTT assay; type: cell-based; details: chlorocebus sabaeus
Method in brief: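 Vero cells exposed to a single concentration of 62.5 µg/mL for 72 h; viability read by cellular conversion of MTT to formazan (non-radioactive cell proliferation assay).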

[6] = tested on: Mycobacterium tuberculosis; experiment: Ratio of isoniazid MIC to compound MIC for active log phase Mycobacterium tuberculosis H37Rv by agar dilution method; type: functional
Method in brief: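 MIC by agar dilution, following NCCLS-type guidance, against log-phase M. tuberculosis H37Rv (OD 600), run in duplicate. MIC is the lowest concentration that gives complete inhibition of bacterial growth. The line's ratio is isoniazid MIC divided by compound MIC.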

[7] = tested on: Mycobacterium tuberculosis; experiment: Ratio of MIC for 6-weeks nutrient starved phase cultures of Mycobacterium tuberculosis H37Rv to MIC for active log phase Mycobacterium tuberculosis H37Rv; type: functional
[8] = Selectivity index, ratio of CC50 for African green monkey Vero cells to MIC for 6-weeks nutrient starved phase cultures of Mycobacterium tuberculosis H37Rv; type: functional

| SMILES | MIC [1] [µM] | MIC [2] [µM] | MIC [3] [µM] | MIC [4] [µM] | IC50 (Isocitrate lyase) [µM] | CC50 at 72 h [5] [µM] | Ratio [6] | Ratio [7] | Selectivity Index [8] |
| --- | --- | --- | --- | --- | --- | --- | --- | --- | --- |
| O=C(CC[N+](=O)[O-])Nc1ccc(Br)cc1 | 91.5 (≈ 25 µg/mL) | 183 (≈ 50 µg/mL) | 91.5 (≈ 25 µg/mL) | 45.8 (≈ 12.5 µg/mL) | 32.5 | – | – | – | – |
| O=C(CC[N+](=O)[O-])N1CCN(c2ccccc2)CC1 | 190 (≈ 50 µg/mL) | 190 (≈ 50 µg/mL) | > 190 | 47.5 (≈ 12.5 µg/mL) | 41.2 | – | – | – | – |
| O=C(O)CC[N+](=O)[O-] | > 420 | > 420 | > 420 | > 420 | 116 | – | – | – | – |
| COc1ccc(NC(=O)CC[N+](=O)[O-])cc1 | 112 (≈ 25 µg/mL) | 223 (≈ 50 µg/mL) | > 223 | 55.8 (≈ 12.5 µg/mL) | – | – | – | – | – |
| O=C(CC[N+](=O)[O-])Nc1ccc(Cl)cn1 | 218 (≈ 50 µg/mL) | 109 (≈ 25 µg/mL) | 109 (≈ 25 µg/mL) | 54.4 (≈ 12.5 µg/mL) | – | – | – | – | – |
| O=C(CC[N+](=O)[O-])Nc1ccccc1 | 129 (≈ 25 µg/mL) | 257 (≈ 50 µg/mL) | > 257 | 64.4 (≈ 12.5 µg/mL) | – | – | – | – | – |
| CCn1cc(C(=O)O)c(=O)c2cc(F)c(N3CCN(C(=O)CC[N+](=O)[O-])CC3C)c(F)c21 (configuration not stated) | 6.91 (≈ 3.13 µg/mL) | 3.44 (≈ 1.56 µg/mL) | 1.72 (≈ 0.778 µg/mL) | 1.72 (≈ 0.778 µg/mL) | 1.46 | > 138 | – | – | – |
| O=C(CC[N+](=O)[O-])Nc1ccc(F)cc1 | 118 (≈ 25 µg/mL) | 118 (≈ 25 µg/mL) | 236 (≈ 50 µg/mL) | 58.9 (≈ 12.5 µg/mL) | – | – | – | – | – |
| O=C(CC[N+](=O)[O-])N(Cc1ccccc1)Cc1ccccc1 | 168 (≈ 50 µg/mL) | > 168 | > 168 | > 168 | – | – | – | – | – |
| O=C(CC[N+](=O)[O-])N1CCN(Cc2ccccc2)CC1 | > 180 | > 180 | > 180 | 90.1 (≈ 25 µg/mL) | – | – | – | – | – |
| CCCN(CCC)C(=O)CC[N+](=O)[O-] | > 247 | > 247 | > 247 | > 247 | – | – | – | – | – |
| Cc1ccnc(NC(=O)CC[N+](=O)[O-])c1 | > 239 | 239 (≈ 50 µg/mL) | 239 (≈ 50 µg/mL) | 59.8 (≈ 12.5 µg/mL) | – | – | – | – | – |
| CCn1cc(C(=O)O)c(=O)c2cc(F)c(N3CCN(C(=O)CC[N+](=O)[O-])CC3)cc21 | 7.44 (≈ 3.13 µg/mL) | 1.85 (≈ 0.778 µg/mL) | 0.95 (≈ 0.399 µg/mL) | 0.47 (≈ 0.198 µg/mL) | 0.2 | > 149 | – | – | – |
| O=C(CC[N+](=O)[O-])Nc1ccc(Cl)cc1 | 54.7 (≈ 12.5 µg/mL) | 109 (≈ 25 µg/mL) | 13.7 (≈ 3.13 µg/mL) | 27.3 (≈ 6.25 µg/mL) | 21.3 | – | – | – | – |
| O=C(O)c1cn(C2CC2)c2cc(N3CCN(C(=O)CC[N+](=O)[O-])CC3)c(F)cc2c1=O | 0.09 (≈ 0.0389 µg/mL) | 1.8 (≈ 0.778 µg/mL) | 0.09 (≈ 0.0389 µg/mL) | 0.09 (≈ 0.0389 µg/mL) | 0.12 | > 145 | – | – | – |
| CCN(CC)C(=O)CC[N+](=O)[O-] | 287 (≈ 50 µg/mL) | > 287 | > 287 | > 287 | – | – | – | – | – |
| O=C(O)c1cn(C2CC2)c2cc(N3CCNCC3)c(F)cc2c1=O [CIPROFLOXACIN] | – | – | 2.35 (≈ 0.779 µg/mL) | – | – | – | – | – | – |
| Cc1cc(NC(=O)CC[N+](=O)[O-])ccc1Br | 87.1 (≈ 25 µg/mL) | 43.5 (≈ 12.5 µg/mL) | 43.5 (≈ 12.5 µg/mL) | 43.5 (≈ 12.5 µg/mL) | 36.8 | – | – | – | – |
| O=C(CC[N+](=O)[O-])N1CCN(c2cccc(C(F)(F)F)c2)CC1 | 75.5 (≈ 25 µg/mL) | 151 (≈ 50 µg/mL) | 75.5 (≈ 25 µg/mL) | 37.7 (≈ 12.5 µg/mL) | 30.2 | – | – | – | – |
| NNC(=O)c1ccncc1 [ISONIAZID] | 45.6 (≈ 6.25 µg/mL) | 0.72 (≈ 0.0987 µg/mL) | > 365 | > 365 | – | > 456 | – | – | – |
| Cc1ccc(NC(=O)CC[N+](=O)[O-])c(C)c1 | 225 (≈ 50 µg/mL) | 225 (≈ 50 µg/mL) | > 225 | 75 (≈ 16.7 µg/mL) | – | – | – | – | – |
| Cc1ccc(NC(=O)CC[N+](=O)[O-])cc1 | 120 (≈ 25 µg/mL) | 240 (≈ 50 µg/mL) | > 240 | 60 (≈ 12.5 µg/mL) | – | – | – | – | – |
| CCN1CCN(C(=O)CC[N+](=O)[O-])CC1 | 58.1 (≈ 12.5 µg/mL) | 58.1 (≈ 12.5 µg/mL) | 116 (≈ 25 µg/mL) | 29 (≈ 6.25 µg/mL) | 12.6 | – | – | – | – |
| COc1c(N2C(C)CN(C(=O)CC[N+](=O)[O-])CC2C)c(F)cc2c(=O)c(C(=O)O)cn(C3CC3)c12 (configuration not stated) | 0.08 (≈ 0.0392 µg/mL) | 0.16 (≈ 0.0785 µg/mL) | 0.08 (≈ 0.0392 µg/mL) | 0.04 (≈ 0.0196 µg/mL) | 0.1 | > 127 | 4.5 | 4 | 3185 |
